A selection: hits, their analogues and other compounds. The true share with any hit is near 4.6%.
GPR7 antagonist = GPR7 receptor antagonists, primary screen, cell-based, fluorescence, single concentration; inhibition, % at 4.4 µM; 1.1% of 290,000 active; GPR7-expressing cells, fluorescence antagonist assay; in the data active means inhibition above about 16%, passing the limit was not always enough;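 further: cells stimulated with the agonist NPW; 0% = agonist with vehicle and 100% = vehicle without agonist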
Target sequence (P48145 whole entry, looked up): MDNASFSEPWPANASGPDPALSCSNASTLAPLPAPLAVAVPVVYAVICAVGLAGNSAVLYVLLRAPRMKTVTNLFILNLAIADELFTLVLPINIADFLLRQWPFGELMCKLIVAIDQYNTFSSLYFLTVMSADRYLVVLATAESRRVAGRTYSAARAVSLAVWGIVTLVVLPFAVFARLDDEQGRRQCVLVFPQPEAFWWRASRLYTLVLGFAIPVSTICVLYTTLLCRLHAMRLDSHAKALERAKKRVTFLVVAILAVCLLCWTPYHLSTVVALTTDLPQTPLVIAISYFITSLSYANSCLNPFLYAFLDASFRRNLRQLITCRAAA
OX1R antag-1 = OX1R (HCRTR1) antagonists, primary screen, fluorescence, CHO/OX1R cells, Fluo-8 calcium, orexin A; Orexin/Hypocretin receptor type 1 (Homo sapiens), O43613; Fluo-8 calcium fluorescence; inhibition, % at 5 µM; 0.43% of 330,000 active;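 active means inhibition above its plate's threshold, mean inhibition of all tested compounds on the plate plus 3 SD, cut at about 37% in these data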;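 further: 0% = orexin A challenge wells and 100% = SB-334867-A antagonist wells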
Target sequence (O43613 whole entry, looked up): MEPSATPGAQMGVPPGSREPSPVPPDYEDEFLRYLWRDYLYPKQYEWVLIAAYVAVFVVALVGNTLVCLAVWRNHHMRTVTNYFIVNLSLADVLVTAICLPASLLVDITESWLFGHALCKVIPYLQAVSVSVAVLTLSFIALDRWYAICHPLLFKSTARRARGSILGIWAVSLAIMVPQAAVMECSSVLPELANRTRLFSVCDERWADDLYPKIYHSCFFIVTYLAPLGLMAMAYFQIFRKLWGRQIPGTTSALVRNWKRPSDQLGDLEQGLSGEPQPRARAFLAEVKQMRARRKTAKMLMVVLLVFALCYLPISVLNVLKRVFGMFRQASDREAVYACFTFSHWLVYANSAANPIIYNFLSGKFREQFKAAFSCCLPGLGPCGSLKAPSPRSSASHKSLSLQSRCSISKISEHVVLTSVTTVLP
OX1R antag-2 = antagonists of human orexin 1 receptor (OX1R); 1.8% of 330,000 active; AID 485270, 2010; Orexin/Hypocretin receptor type 1 (Homo sapiens), O43613; OX1R-expressing cells, FRET antagonist read-out; inhibition, % at 6.6 µM; in the data active means inhibition mostly above about 38%, no sharp cut-off; inactive means mostly below about 40%;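 further: 0% = agonist challenge alone and 100% = reference antagonist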
TAAR1 antag = human TAAR1 antagonists, primary screen, Fluo-8 calcium fluorescence, CHO RD-HGA16 cells. Trace amine-associated receptor 1 (Homo sapiens), Q96RJ0. antagonist. inhibition, % at 3 µM. 1.5% of 360,000 active;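 active means inhibition above a per-plate cutoff, the mean inhibition of test compounds on that plate plus 3 SD, cut at about 49% in these data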;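 further: 0% = DMSO plus EC80 beta-PEA response and 100% = DMSO alone without agonist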
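Test system: hTAAR1-expressing CHO RD-HGA16 cells, Gα16-coupled; Probe or stimulus: EC80 β-phenethylamine stimulus; Compound dosing: single nominal final test compound concentration of 3 µM; Timing: 140 s kinetic read after compound, 140 s after agonist; Signal: Fluo-8 calcium-sensitive fluorescence; Measure: % inhibition of agonist calcium response; Controls: DMSO and EC80 PEA controls.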
CHO parental Ca = ATP-evoked calcium signal inhibitors, parental CHO, primary screen, counter-screen for OX1R antagonist project, cell-based, fluorescence, Fluo-8 calcium dye; parental CHO-K1, ATP-induced calcium, Fluo-8 fluorescence; inhibition, % at 5.6 µM; 0.63% of 330,000 active;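 active means inhibition above that plate's mean sample inhibition plus 3 SD, cut at about 26% in these data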;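 further: 0% = ATP-challenged DMSO wells and 100% = DMSO wells without ATP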
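Material: Parental CHO cells | Reagent: ATP | Compound dosing: Single nominal dose of 5.6 µM per compound | Detection: Intracellular calcium via Fluo-8 no-wash fluorescent dye | Read-out: % inhibition of ATP-induced calcium mobilization | Benchmarks: Low control ATP plus DMSO, high control DMSO only | Replicates: Singlicate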
TAAR1 agonist = human TAAR1 agonists, primary screen, Fluo-8 calcium fluorescence, CHO RD-HGA16 cells | vehicle wells 0%, saturating PEA agonist 100% | activation, % at 3 µM | 0.99% of 360,000 active;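 active means activation above the mean activation of all test compounds in the run plus 3 SD, cut at about 38% in these data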
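Test system: RD-HGA16 (CHO) cells co-expressing Gα16 and hTAAR1 / Benchmarks: DMSO vehicle as 0%, PEA at EC100 as 100% / Repeats: no replicates (n 1) / Measure: % activation from peak over basal fluorescence ratio, DMSO-to-PEA scaled / Timing: 17-24 h plating, Fluo-8 75 min 37 °C, 30 min RT / Technique: kinetic Fluo-8 calcium fluorescence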
Active calls of the source: *; . = not tested or not shown.

SMILES	GPR7 antagonist	OX1R antag-1	OX1R antag-2	TAAR1 antag	CHO parental Ca	TAAR1 agonist
O=C1OCCC1N1C(=O)c2ccccc2S1(=O)=O (centres undefined)	-6.1	1.8	17.8	10.6	-5.5	18.5
O=C(NCc1ccc(F)cc1)C1CCCN1S(=O)(=O)c1cccc2nsnc12 (centres undefined)	-3.2	-17.7	54.8*	-15.2	-24.2	7.2
Cc1ccccc1NC(=O)c1cc2ccccc2o1	-10.6	-16.2	-4.9	2.5	-7.7	1.4
Cc1ccc(S(=O)(=O)Oc2ccc(/C=N/N=C3/NC(=O)C(CC(=O)O)S3)cc2)cc1[N+](=O)[O-] (centres undefined)	-9.0	-12.4	15.6	-21.3	-5.8	0.7
Cn1c(O)c(/C=C2\C=Nc3ccccc32)sc1=Nc1ccc(C(=O)O)cc1	-15.8	-0.1	4.2	-2.4	-2.3	1.0
Cc1cccc2cc(C#N)c(SCC(=O)N3CC(=O)Nc4ccccc43)nc12	1.6	14.3	70.6*	12.7	0.1	4.7
CC(C)(C)c1ccc(/C=C/C(=O)Nc2ccncc2)cc1	0.5	13.4	28.9	53.1*	0.8	2.9
CCOC(=O)C1CCCN(c2nc3c(C)cccn3c(=O)c2/C=C(\C#N)C(=O)NCc2ccco2)C1 (centres undefined)	-2.2	-51.0	27.1	45.6	-37.6	52.5*
Cc1cc(NC(=O)Nc2ccc(Cl)cc2)no1	-0.2	8.3	37.0	18.5	2.0	22.4
CC(=O)N1Cc2cc(C(=O)NCC(F)(F)F)nc(-c3cccc(-c4cc5ccccc5o4)c3)c2[C@@H]1CCO	.	.	.	-20.8	.	2.2
Brc1ccc2[nH]c3c(N4CCc5ccccc5C4)ncnc3c2c1	3.0	43.8*	13.3	.	47.1*	.
COC(=O)c1cn(NC(=O)Cc2cccc(OC)c2)c(=O)c2ccccc12	1.5	-21.0	72.3*	-7.6	-23.0	1.0
COc1cc(C(=S)N2CCOCC2)cc(OC)c1OC(=O)c1cccc(C)c1	-11.1	20.5	65.6*	-5.2	-16.0	-0.8
CCNS(=O)(=O)c1ccc(CCC(=O)NCc2ccc3c(c2)OCO3)cc1	-8.8	-20.1	1.9	-6.0	-2.4	1.2
Cc1cccc(C(=O)NC2CCN(S(=O)(=O)c3ccc(F)cc3)CC2)c1	17.1	16.1	10.0	-3.5	41.2*	-0.4
COC(=O)[C@]1(CC(C)C)NC=C(C(=O)c2ccccc2)[C@@H]1c1cccc(C(F)(F)F)c1	.	.	.	-10.4	.	-2.5
CCOC(=O)c1nn(-c2ccccc2)c(=O)c2c(NC(C)=O)scc12	1.3	-4.6	11.0	0.3	3.5	14.0
Cc1cc(C)c(NC(=O)C2CCCN2CCOC(=O)c2ccccc2)c(C)c1 (centres undefined)	7.1	6.9	73.2*	-8.0	-2.7	4.9
Cc1cc(CNC(=O)C(C)n2cc([N+](=O)[O-])cn2)c2ccccc2n1 (centres undefined)	0.5	13.2	68.7*	-4.4	-26.7	0.9
N#Cc1c(-c2ccccc2)nc(-c2ccccc2)nc1N1CCOCC1	5.0	-18.9	11.6	17.1	-11.9	40.7*
CCOc1ccc(N(C)S(=O)(=O)c2cc(-c3cc(C)no3)ccc2CC)cc1	6.5	43.1*	16.8	58.3*	64.2*	2.0
Cc1ccc(NC(=O)N2CCCC2C(=O)NCC2CCCO2)cc1 (centres undefined)	0.2	-14.3	37.8	-6.1	-14.6	0.0
Cc1ccc(S(=O)(=O)N2CCC[C@H]2C(=O)OCc2nc3ccccc3s2)cc1	.	.	.	-4.5	.	2.0
COC(=O)Cc1nnn2c1[C@H](C)[C@@H](OC)c1ccccc1-2	.	.	.	-8.7	.	1.9
COc1cc(OC)c(/C=C2\C(=O)Nc3ccccc32)c(OC)c1	.	-13.8	40.9*	13.5	-7.8	4.6
SMILES	GPR7 antagonist	OX1R antag-1	OX1R antag-2	TAAR1 antag	CHO parental Ca	TAAR1 agonist
O=C(c1ccc([N+](=O)[O-])cc1)N(c1ccccn1)c1ccccn1	1.6	-11.1	74.3*	-9.3	1.0	4.4
CC(C)CCNC(=O)C(c1cccnc1)N(CCc1ccccc1)C(=O)Cn1nnc2ccccc21 (centres undefined)	-0.8	-22.2	20.3	8.1	-14.8	39.4*
N/C(=N\OC(=O)C1CC1)c1ccc([N+](=O)[O-])s1	-9.6	-13.0	56.0*	7.6	-1.6	16.4
CCNC(=O)C1(C)CCCN(C(=O)C2(c3ccc(Cl)cc3)CCCC2)C1 (centres undefined)	.	.	.	-28.6	.	2.1
O=C(NCc1cccc(CNC(=O)C(=O)NCc2ccco2)c1)C(=O)NCc1ccco1	-0.9	13.9	4.8	-11.4	32.5*	2.1
O=C1CCCCC1CCS(=O)(=O)NCc1ccccc1 (centres undefined)	.	.	.	9.2	.	-0.5
Cc1n[nH]c(=O)c2c(NC(=O)CSc3nc4ccccc4c(=O)n3-c3ccc(OC(F)F)cc3)oc(C)c12	.	-7.9	76.3*	1.3	-21.3	5.1
CC(=O)C(=Nc1ccccc1Cl)NNc1ccc(Cl)cc1	-7.0	-16.6	76.6*	8.1	-2.9	5.5
O=C(Nc1ccncc1)c1ccc2c(c1)C(=O)N(CC1CCCO1)C2=O (centres undefined)	-8.6	-13.9	53.5*	35.2	-15.8	36.5
Cn1c2ccccc2c2c(=O)oc3ccccc3c21	.	25.1	61.3*	-21.9	-5.5	0.9
CC(=O)c1cccc(NC(=O)Nc2nc(C)cc(C)n2)c1	-5.6	0.3	58.7*	-17.8	-1.3	0.6
O=C(Nc1ccc2nc(-c3cccs3)c(-c3cccs3)nc2c1)NC1CC1	4.2	-7.4	57.9*	32.5	4.3	35.6
COc1ccccc1-c1oc2ccccc2c1C#CC1(O)CCCCC1	.	-9.7	7.0	12.8	-33.7	8.0
Nc1ccn([C@@H]2O[C@H](C(=O)N[C@H](Cc3ccccc3)C(=O)NCc3cccc4c3OCO4)[C@@H](O)[C@H]2O)c(=O)n1	.	.	.	5.4	.	-0.4
Cn1c(Cn2c(=O)sc3ccccc32)nnc1SCc1cccc(F)c1	-8.4	-15.3	7.7	-10.8	-12.6	-0.3
COc1ccccc1CNC(=O)C1CCCN1S(=O)(=O)c1ccc2c(c1)C(C)(C)C(=O)N2C (centres undefined)	.	.	.	-12.5	.	1.1
COc1ccc(C2=Nc3ccccc3N(C(=O)c3cnccn3)C2C(=O)NC2CCCC2)cc1 (centres undefined)	.	.	.	-18.1	.	2.7
Cn1c2ccccc2c(=O)c2cc(NCCCN3CCOCC3)ccc21	.	-20.7	58.6*	-15.3	-27.9	5.9
CCOC(=O)c1ccc(NC(=O)CCNS(=O)(=O)c2cc(Br)cnc2N)cc1	0.5	2.5	29.4	-15.6	1.9	5.5
CCc1c(C(=O)NCCc2ccc(OC)c(OC)c2)[nH]c(C)c1C(C)=O	-8.7	-14.7	4.7	4.6	-10.9	6.5
Cc1ccnc(SCC(=O)Nc2sc3c(c2C#N)CCCC3)n1	15.0	74.2*	80.2*	29.8	69.1*	13.9
CC(C)n1c(O)c(N=NC(=O)CNC(=O)Cc2ccc(Cl)cc2)c2ccccc21	-18.9	-24.8	5.9	18.5	-28.5	1.8
CCCCC1(C)OC(=O)C(=Cc2ccc(N(CC)CC)cc2)C(=O)O1 (centres undefined)	-8.9	-3.5	19.4	19.4	3.8	45.9*
COC(=O)c1ccc2nc(-c3ccc(OC)c(OC)c3)c(Cc3ccccc3C(F)(F)F)n2c1	.	.	.	-9.4	.	-0.9

Source: PubChem
